Laboratory results taken from PMC3744939 (ChemMedChem, 2012).
Where a name gives a salt, the structure may show the parent alone. Read-outs that look alike come from different tables or passages of the source.

Columns and labels:
[1] = molecular target: T1, recombinant T. b. brucei CTPS (Trypanosoma brucei brucei, UniProt Q4GZ95); assay: CTPS enzyme assay; type: biochemical
T1 sequence (Q4GZ95 1-589): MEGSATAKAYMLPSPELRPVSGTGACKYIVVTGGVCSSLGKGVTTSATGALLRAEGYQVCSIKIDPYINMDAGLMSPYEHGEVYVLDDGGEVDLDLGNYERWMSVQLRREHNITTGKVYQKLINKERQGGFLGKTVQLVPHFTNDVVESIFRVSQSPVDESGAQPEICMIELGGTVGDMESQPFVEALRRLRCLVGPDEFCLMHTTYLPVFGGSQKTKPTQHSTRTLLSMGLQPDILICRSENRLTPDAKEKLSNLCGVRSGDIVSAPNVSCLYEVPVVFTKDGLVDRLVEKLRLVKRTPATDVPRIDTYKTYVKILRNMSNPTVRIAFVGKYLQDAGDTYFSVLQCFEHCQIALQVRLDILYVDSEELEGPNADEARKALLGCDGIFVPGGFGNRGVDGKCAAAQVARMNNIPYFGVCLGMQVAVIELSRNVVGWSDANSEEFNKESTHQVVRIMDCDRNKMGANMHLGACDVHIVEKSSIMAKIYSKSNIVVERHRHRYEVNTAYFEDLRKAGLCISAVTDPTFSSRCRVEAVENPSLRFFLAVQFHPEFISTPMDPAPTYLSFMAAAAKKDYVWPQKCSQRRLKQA
Outline: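 Recombinant T. b. brucei CTPS measured by coupled spectrophotometric assay with pyruvate kinase/lactate dehydrogenase. Enzyme pre-incubated with varied test-compound concentrations at room temperature, then added to reaction mix; A341 decrease monitored; IC50.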

[2] = tested on: bloodstream form T. b. brucei (strain 427); assay: In vitro toxicity assay for T. b. brucei; type: cell-based; details: for EC50: read-out: T. b. brucei EC50, strain 427, 48 h + 24 h Alamar Blue
HeLa cells [3] = assay: In vitro toxicity assay for HeLa mammalian cells; type: cell-based, human; details: read-out: HeLa EC50
Outline: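 Alamar Blue assay on HeLa cells grown in DMEM with 10% FCS and 2 mM L-glutamine. Cells plated at 3 × 10^5 cells mL−1 and exposed to serially diluted test compound for 16 h before Alamar Blue addition. Fluorescence read at ex 544/em 590 nm; EC50 derived from the dose-response.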

[4] = molecular target: T1, recombinant T. b. brucei CTPS; details: 3-Br versus 3-Cl (Acivicin); cited from earlier work
[5] = tested on: bloodstream form T. b. brucei (strain 427); details: 3-Br versus 3-Cl (Acivicin); cited from earlier work
HeLa cells [6] = details: 3-Br versus 3-Cl (Acivicin); cited from earlier work
[7] = 16 hours incubation before Alamar Blue

## CN(C)C1=NO[C@H]([C@H](N)C(=O)O)C1 [Compound 3, (S)-2-amino-2-((S)-3-(dimethylamino)-4,5-dihydroisoxazol-5-yl)acetic acid]
[1]
  IC50: > 500 µM
  inhibitory activity against CTPS, in words: complete loss of the inhibitory potency
[2]
  S.I. selectivity index (EC50 HeLa/EC50 T. b. brucei): >5
HeLa cells [3]; Homo sapiens, HeLa, 16 h
  EC50: > 500 µM

## N[C@H](C(=O)O)[C@@H]1CC(Cl)=NN1Cc1ccccc1 (relative stereo) [Compound 7b, (S*)-2-amino-2-((S*)-1-benzyl-3-chloro-4,5-dihydro-1H-pyrazol-5-yl)acetic acid hydrochloride]
[1]
  IC50: > 500 µM
HeLa cells [3]; Homo sapiens, HeLa, 16 h
  EC50: > 500 µM

## COC1=NO[C@H]([C@H](N)C(=O)O)C1 [Compound 2, (S)-2-amino-2-((S)-3-methoxy-4,5-dihydroisoxazol-5-yl)acetic acid]
[1]
  IC50: > 500 µM
[2]
  S.I. selectivity index (EC50 HeLa/EC50 T. b. brucei): >5
HeLa cells [3]; Homo sapiens, HeLa, 16 h
  EC50: > 500 µM

## N[C@H](C(=O)O)[C@@H]1CC(Cl)=NO1 [Acivicin, reference compound]
[2]
  S.I. selectivity index (EC50 HeLa/EC50 T. b. brucei): 36
HeLa cells [3]; Homo sapiens, HeLa, 16 h
  EC50: 16.3 µM

## N[C@H](C(=O)O)[C@H]1CC(Cl)=NN1Cc1ccccc1 (relative stereo) [Compound 7a, (S*)-2-amino-2-((R*)-1-benzyl-3-chloro-4,5-dihydro-1H-pyrazol-5-yl)acetic acid hydrochloride]
[1]
  IC50: > 500 µM
HeLa cells [3]; Homo sapiens, HeLa, 16 h
  EC50: > 500 µM

## O=C(O)CC1CC(Br)=NO1 (centres unmarked) [Compound 4, 2-(3-bromo-4,5-dihydroisoxazol-5-yl)acetic acid]
[1]
  IC50: > 500 µM
  inhibitory activity against CTPS, in words: inactive
[2]
  S.I. selectivity index (EC50 HeLa/EC50 T. b. brucei): >5
HeLa cells [3]; Homo sapiens, HeLa, 16 h
  EC50: > 500 µM

## CCN1N=C(Cl)C[C@@H]1[C@H](N)C(=O)O.Cl (relative stereo) [Compound 8a, (S*)-2-amino-2-((R*)-3-chloro-1-ethyl-4,5-dihydro-1H-pyrazol-5-yl)acetic acid hydrochloride]
[1]
  IC50: 0.1 ± 0.004 µM
  inhibitory activity against CTPS, in words: sub-micromolar inhibition
[1]; relative to Acivicin
  times more potent than Acivicin as a CTPS inhibitor: about three times more potent
[2]
  S.I. selectivity index (EC50 HeLa/EC50 T. b. brucei): >5
[2]; methyl ester versus free amino acid
  increase of trypanocidal activity upon conversion into the methyl ester (times): about 9
HeLa cells [3]; Homo sapiens, HeLa, 16 h
  EC50: > 500 µM

## COC(=O)[C@@H](N)[C@@H]1CC(Cl)=NO1 [Acivicin-COOMe]
[2]
  EC50: 22.4 ± 1.3 µM
HeLa cells [3]; [7]
  EC50: 41.9 ± 3.1 µM

## Cl.NCCN1N=C(Cl)CC1C(N)C(=O)O (centres unmarked) [9a,b, 2-amino-2-(1-(2-aminoethyl)-3-chloro-4,5-dihydro-1H-pyrazol-5-yl)acetic acid monohydrochloride]
[1]
  IC50: 0.125 ± 0.002 µM
  inhibitory activity against CTPS, in words: sub-micromolar inhibition
[1]; relative to Acivicin
  times more potent than Acivicin as a CTPS inhibitor: about three times more potent
HeLa cells [3]; Homo sapiens, HeLa, 16 h
  EC50: > 500 µM

## O=C(N[C@H](C(=O)O)[C@@H]1CC(Br)=NO1)OCc1ccccc1 [Compound 6, (S)-(benzyloxycarbonylamino)-2-((S)-3-bromo-4,5-dihydro-isoxazol-5-yl)acetic acid]
[1]
  IC50: 1.74 ± 0.4 µM
[1]; relative to Acivicin
  times weaker than Acivicin as a CTPS inhibitor: 5
[1]; relative to Br-Acivicin
  times weaker than Br-Acivicin as a CTPS inhibitor: 17
HeLa cells [3]; Homo sapiens, HeLa, 16 h
  EC50: 410 ± 39 µM

## CC(C)(C)OC(=O)N[C@H](C(=O)O)[C@@H]1CC(Br)=NO1 [Compound 5]
[1]; relative to Br-Acivicin
  CTPS inhibitory potency relative to Br-Acivicin: twice more potent
[2]
  EC50: 3.4 ± 0.4 µM
HeLa cells [3]; [7]
  EC50: 4.6 ± 0.5 µM

## COC(=O)[C@@H](N)[C@@H]1CC(Br)=NO1 [1-COOMe]
[2]
  EC50: 2.1 ± 0.5 µM
HeLa cells [3]; [7]
  EC50: 12.5 ± 1.6 µM

## N[C@H](C(=O)O)[C@@H]1CC(Br)=NO1 [Compound 1, Br-Acivicin]
[1]; relative to Acivicin
  times more potent than Acivicin as a CTPS inhibitor: 3
[2]
  EC50: 0.038 ± 0.013 µM
[2]; relative to Acivicin
  times more efficacious than Acivicin as an anti-trypanosomal agent: 12
HeLa cells [3]; [7]
  EC50: 15.1 ± 1.2 µM
[4]
  increase of the inhibitory potency against CTPS: three fold
[5]
  increase in the in vitro anti-trypanosomal activity: twelve-fold
HeLa cells [6]
  toxicity against mammalian cells: unaffected

## CCN1N=C(Cl)C[C@H]1[C@H](N)C(=O)O (relative stereo) [Compound 8b, (S*)-2-amino-2-((S*)-3-chloro-1-ethyl-4,5-dihydro-1H-pyrazol-5-yl)acetic acid hydrochloride]
[1]
  IC50: > 500 µM
HeLa cells [3]; Homo sapiens, HeLa, 16 h
  EC50: > 500 µM
